Data reported in ChEMBL document CHEMBL1122079, “Tryptophan analogues. 1. Synthesis and antihypertensive activity of positional isomers” (1982).

Key:
Felis catus [1] = experiment: Change in blood pressure in normotensive anesthetized cat.; format: functional
In short: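 Normotensive cats of either sex (2-4 kg) anesthetized with α-chloralose (80 mg/kg iv). Trachea, femoral artery and jugular vein cannulated. Compound given iv at 10 mg/kg, with 1 mg/kg iv used in one case. Mean blood pressure recorded by pressure transducer before and 30 min after dosing, reported as decrease in mmHg.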

Rattus norvegicus [2] = experiment: Antihypertensive activity in renal hypertensive rats 6 hr after oral administration (10 mg/Kg); format: functional
In short: (§1)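 Renal hypertensive rats (5 or 10 per group), 10 mg/kg given orally. Systolic pressure measured indirectly by tail occluding cuff with pulse sensor, once before dosing as control and again at 1, 2, 4, 6 and 8 h. Values are changes in mean systolic pressure from control (mmHg). Significance of control vs posttreatment assessed by Wilcoxon's signed rank test (p < 0.05).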

Rattus norvegicus [3] = experiment: Antihypertensive activity in renal hypertensive rats 8 hr after oral administration (10 mg/Kg); format: functional; in short: as §1
Rattus norvegicus [4] = experiment: Antihypertensive activity in renal hypertensive rats 1 hr after oral administration (10 mg/Kg); format: functional; in short: as §1
Rattus norvegicus [5] = experiment: Antihypertensive activity in renal hypertensive rats 2 hr after oral administration (10 mg/Kg); format: functional; in short: as §1
Rattus norvegicus [6] = experiment: Antihypertensive activity in renal hypertensive rats 4 hr after oral administration (10 mg/Kg); format: functional; in short: as §1
Felis catus [7] = experiment: Control blood pressure in normotensive anesthetized cat at dose 10 mg/Kg iv

Compound	BP (Felis catus [1]) [mmHg]	BP (Rattus norvegicus [2]) [mmHg]	BP (Rattus norvegicus [3]) [mmHg]	BP (Rattus norvegicus [4]) [mmHg]	BP (Rattus norvegicus [5]) [mmHg]	BP (Rattus norvegicus [6]) [mmHg]	control BP (Felis catus [7]) [mmHg]
COc1ccc2[nH]cc(C(CN)C(=O)O)c2c1 (stereo not drawn)	-5	-6	-2	-1	-10	2	142
NCC(CC(=O)O)c1c[nH]c2cc(Cl)ccc12 (stereo not drawn)	5	-9	-2	2	5	-9	160
CCOC(=O)C(N)Cc1c[nH]c2ccc(O)cc12 (stereo not drawn)	-24	2	1	-14	-5	2	156
COC(=O)CC(CN)c1c[nH]c2ccc(OC)cc12 (stereo not drawn)	-25	-13	-12	-14	-15	-6	166
COC(=O)C(CN(C)C)c1c[nH]c2ccc(OC)cc12.O=C(O)C(=O)O (stereo not drawn)	-35	14	13	-9	-2	1	167
CCCCCOC(=O)C(CN)c1c[nH]c2ccc(OC)cc12.Cl (stereo not drawn)	2	-11	-4	-7	-11	-3	148
CCOC(=O)NCC(c1nnn[nH]1)c1c[nH]c2ccccc12 (stereo not drawn)	5	-17	-15	-10	-6	-24	155
Cl.NCC(C(=O)O)c1c[nH]c2ccc(Br)cc12 (stereo not drawn)	-15	5	0	-12	-5	0	115
CCOC(=O)C(CNC(C)=O)c1cn(C(=O)OCC)c2cc(Cl)ccc12 (stereo not drawn)	-2	-7	-3	-18	-12	-12	165
COc1ccc2[nH]cc(C(CN)C(=O)OC(C)C)c2c1.Cl (stereo not drawn)	-48	7	13	7	-1	13	181
CCOC(=O)C(CN)c1c[nH]c2ccc(OC)cc12.Cl (stereo not drawn)	0	-2	-3	-5	-4	4	160
CCOC(=O)C(C)(N)Cc1c[nH]c2ccc(O)cc12 (stereo not drawn)	9	22	6	-2	-7	14	142
COC(=O)C(CN)c1c[nH]c2ccc(Cl)cc12.Cl (stereo not drawn)	-61	2	5	-8	-5	0	160
COC(=O)C(CN)c1c[nH]c2ccc(F)cc12.Cl (stereo not drawn)	-30	-4	1	-28	-18	-9	133
